tested on: T1, OR2M5 D11G; settings: stereoisomer not certain
T1 sequence (whole entry): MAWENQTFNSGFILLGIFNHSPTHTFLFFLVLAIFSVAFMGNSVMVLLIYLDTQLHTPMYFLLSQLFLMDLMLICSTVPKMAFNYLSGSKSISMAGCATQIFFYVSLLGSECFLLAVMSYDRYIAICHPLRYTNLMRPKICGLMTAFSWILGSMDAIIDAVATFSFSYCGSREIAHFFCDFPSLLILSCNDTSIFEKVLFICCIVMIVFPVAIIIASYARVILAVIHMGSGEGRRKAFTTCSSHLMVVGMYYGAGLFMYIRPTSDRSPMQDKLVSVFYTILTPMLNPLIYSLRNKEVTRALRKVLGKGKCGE
Method in brief: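 Values were gathered from published papers (main text and supplementary material), with extra details requested from the original authors when needed, and checked for typos and inconsistencies. Each receptor–molecule pair is called responsive (active) if the original authors judged the measured signal statistically different from baseline, and non-responsive (inactive) otherwise. Assay methods varied by source, often transient mammalian cell-line luciferase assays. Recorded details include cell line, G-protein, co-transfected protein and tags.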

| Compound | odorant receptor agonist call |
| --- | --- |
| CCCCCCC=CCCC=O | inactive |
| CCC1OC(C)=C(O)C1=O (stereo not drawn) | inactive |
| CC1=NC(C)C(C)S1 (stereo not drawn) | inactive |
| Cc1cnc(C)c(C)n1 | inactive |
| CC1=C(O)C(=O)C(C)O1 (stereo not drawn) | inactive |
| CCC1OC(=O)C(O)=C1C (stereo not drawn) | inactive |
| CCCC(S)CCOC(C)=O (stereo not drawn) | inactive |
| CC1=C(O)C(=O)OC1C (stereo not drawn) | inactive |

From the M2OR odorant receptor database
